Laboratory results published in PMC6172068 (Cancer Science, 2018).

Experiments:
[1] = system: relapsed/refractory (R/R) acute myeloid leukemia (AML); assay: Antileukemic activity; type: in vivo, Japanese patients
Outline: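 Adults (≥18 years) with relapsed/refractory AML took an oral test compound once daily in escalating cohorts (20–300 mg/d). Cycle 0 was a single dose with 2-day observation, followed by 28-day cycles. Marrow aspirates or biopsies were taken at screening, Cycle 1 Day 28, Day 1 of later cycles and end of treatment. CR, CRp and CRi followed International Working Group criteria. The full analysis set was used.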

[2] = Plasma pharmacokinetics after single and multiple doses; type: in vivo, Japanese patients
Urine pharmacokinetics = type: in vivo, Japanese patients
[3] = 12-lead electrocardiogram QT interval; type: in vivo, Japanese patients
AXL = conditions: preclinical studies; cited from earlier work
[4] = system: anaplastic lymphoma kinase; conditions: preclinical studies; cited from earlier work
[5] = system: leukocyte receptor tyrosine kinase; conditions: preclinical studies; cited from earlier work
[6] = system: FLT3 receptors expressing FLT3-ITD; conditions: leukemic cells; cited from earlier work
[7] = system: FLT3 receptors expressing F691 gatekeeper mutations; conditions: leukemic cells; cited from earlier work
c-Kit = conditions: cited from earlier work
[8] = FLT3 mutation-negative patients, Total (n = 11)
[9] = FLT3 mutation-positive patients, 20 mg (n = 1)
[10] = FLT3 mutation-positive patients, 40 mg (n = 1)
[11] = FLT3 mutation-positive patients, 80 mg (n = 1)
[12] = FLT3 mutation-positive patients, 200 mg (n = 2)
[13] = patients with mutated FLT3 (n = 5), 1 patient
[14] = patients with wild-type FLT3 (n = 11), 1 patient
[15] = one patient who received 20 mg/d

For CCc1nc(C(N)=O)c(Nc2ccc(N3CCC(N4CCN(C)CC4)CC3)c(OC)c2)nc1NC1CCOCC1 [gilteritinib], the CR ([1]; All patients, 20 mg (n = 1)) was 0 n (%, [95% CI]), the “CRc (CR plus CRp plus CRi)” value ([1]; All patients, 20 mg (n = 1)) was 1 (100 [2.5, 100]) n (%, [95% CI]) and the CRi ([1]; All patients, 20 mg (n = 1)) was 1 (100 [2.5, 100]) n (%, [95% CI]). For the same compound, the CRp ([1]; All patients, 20 mg (n = 1)) was 0 n (%, [95% CI]), the “ORR (CRc plus PR)” value ([1]; All patients, 20 mg (n = 1)) was 1 (100 [2.5, 100]) n (%, [95% CI]) and the PR ([1]; All patients, 20 mg (n = 1)) was 0 n (%, [95% CI]). The CR ([1]; All patients, 40 mg (n = 3)) was 0 n (%, [95% CI]), the “CRc (CR plus CRp plus CRi)” value ([1]; All patients, 40 mg (n = 3)) was 0 n (%, [95% CI]) and the CRi ([1]; All patients, 40 mg (n = 3)) was 0 n (%, [95% CI]). For the same compound, the CRp ([1]; All patients, 40 mg (n = 3)) was 0 n (%, [95% CI]), the CR ([1]; All patients, 80 mg (n = 4)) was 1 (25 [0.6, 80.6]) n (%, [95% CI]) and the “CRc (CR plus CRp plus CRi)” value ([1]; All patients, 80 mg (n = 4)) was 1 (25 [0.6, 80.6]) n (%, [95% CI]). The CRi ([1]; All patients, 80 mg (n = 4)) was 0 n (%, [95% CI]), the CRp ([1]; All patients, 80 mg (n = 4)) was 0 n (%, [95% CI]) and the “ORR (CRc plus PR)” value ([1]; All patients, 80 mg (n = 4)) was 2 (50 [6.8, 93.2]) n (%, [95% CI]). For the same compound, the PR ([1]; All patients, 80 mg (n = 4)) was 1 (25 [0.6, 80.6]) n (%, [95% CI]), the CR ([1]; All patients, 120 mg (n = 2)) was 0 n (%, [95% CI]) and the “CRc (CR plus CRp plus CRi)” value ([1]; All patients, 120 mg (n = 2)) was 1 (50 [1.3, 98.7]) n (%, [95% CI]). For the same compound, the CRi ([1]; All patients, 120 mg (n = 2)) was 1 (50 [1.3, 98.7]) n (%, [95% CI]), the CRp ([1]; All patients, 120 mg (n = 2)) was 0 n (%, [95% CI]) and the “ORR (CRc plus PR)” value ([1]; All patients, 120 mg (n = 2)) was 1 (50 [1.3, 98.7]) n (%, [95% CI]). For the same compound, the PR ([1]; All patients, 120 mg (n = 2)) was 0 n (%, [95% CI]), the CR ([1]; All patients, 200 mg (n = 7)) was 0 n (%, [95% CI]) and the “CRc (CR plus CRp plus CRi)” value ([1]; All patients, 200 mg (n = 7)) was 4 (57.1 [18.4, 90.1]) n (%, [95% CI]). The CRi ([1]; All patients, 200 mg (n = 7)) was 1 (14.3 [0.4, 57.9]) n (%, [95% CI]), the CRp ([1]; All patients, 200 mg (n = 7)) was 3 (42.9 [9.9, 81.6]) n (%, [95% CI]) and the “ORR (CRc plus PR)” value ([1]; All patients, 200 mg (n = 7)) was 4 (57.1 [18.4, 90.1]) n (%, [95% CI]). The PR ([1]; All patients, 200 mg (n = 7)) was 0 n (%, [95% CI]), the CR ([1]; All patients, 300 mg (n = 2)) was 0 n (%, [95% CI]) and the “CRc (CR plus CRp plus CRi)” value ([1]; All patients, 300 mg (n = 2)) was 0 n (%, [95% CI]). For the same compound, the CRi ([1]; All patients, 300 mg (n = 2)) was 0 n (%, [95% CI]), the CRp ([1]; All patients, 300 mg (n = 2)) was 0 n (%, [95% CI]) and the “ORR (CRc plus PR)” value ([1]; All patients, 300 mg (n = 2)) was 0 n (%, [95% CI]). For the same compound, the PR ([1]; All patients, 300 mg (n = 2)) was 0 n (%, [95% CI]), the CRc ([1]; FAS, all doses, 7 of 19 patients, 95% CI: 16.3, 61.6) was 36.8% and the ORR ([1]; FAS, all doses, n = 9/19, 95% CI: 24.4, 71.1) was 47.4%. For the same compound, the “Median duration of CRc” value ([1]; FAS, 95% CI: 28.0, 116.0) was 86.5 days, the “Median duration of remission” value ([1]; FAS, 95% CI: 28.0, 139.0) was 113.5 days and the CR [1, 8] was 1 (9.1 [0.2, 41.3]) n (%, [95% CI]). For the same compound, the “CRc (CR plus CRp plus CRi)” value [1, 8] was 3 (27.3 [6.0, 61.0]) n (%, [95% CI]), the CRi [1, 8] was 0 n (%, [95% CI]) and the CRp [1, 8] was 2 (18.2 [2.3, 51.8]) n (%, [95% CI]). The “ORR (CRc plus PR)” value [1, 8] was 4 (36.4 [10.9, 69.2]) n (%, [95% CI]), the PR [1, 8] was 1 (9.1 [0.2, 41.3]) n (%, [95% CI]) and the CRc ([1]; FLT3 mutation-positive patients (n = 5), 95% CI: 14.7, 94.7) was 60%. For the same compound, the ORR ([1]; FLT3 mutation-positive patients (n = 5), 95% CI: 28.4, 99.5) was 80%, the CR [1, 9] was 0 n (%, [95% CI]) and the “CRc (CR plus CRp plus CRi)” value [1, 9] was 1 (100 [2.5, 100]) n (%, [95% CI]). The CRi [1, 9] was 1 (100 [2.5, 100]) n (%, [95% CI]), the CRp [1, 9] was 0 n (%, [95% CI]) and the “ORR (CRc plus PR)” value [1, 9] was 1 (100 [2.5, 100]) n (%, [95% CI]). The PR [1, 9] was 0 n (%, [95% CI]), the CR [1, 10] was 0 n (%, [95% CI]) and the “CRc (CR plus CRp plus CRi)” value [1, 10] was 0 n (%, [95% CI]). For the same compound, the CRi [1, 10] was 0 n (%, [95% CI]), the CRp [1, 10] was 0 n (%, [95% CI]) and the “ORR (CRc plus PR)” value [1, 10] was 0 n (%, [95% CI]). The PR [1, 10] was 0 n (%, [95% CI]), the CR [1, 11] was 0 n (%, [95% CI]) and the “CRc (CR plus CRp plus CRi)” value [1, 11] was 0 n (%, [95% CI]). For the same compound, the CRi [1, 11] was 0 n (%, [95% CI]), the CRp [1, 11] was 0 n (%, [95% CI]) and the “ORR (CRc plus PR)” value [1, 11] was 1 (100 [2.5, 100]) n (%, [95% CI]). For the same compound, the PR [1, 11] was 1 (100 [2.5, 100]) n (%, [95% CI]), the CR [1, 12] was 0 n (%, [95% CI]) and the “CRc (CR plus CRp plus CRi)” value [1, 12] was 2 (100 [15.8, 100]) n (%, [95% CI]). The CRi [1, 12] was 1 (50 [1.3, 98.7]) n (%, [95% CI]), the CRp [1, 12] was 1 (50 [1.3, 98.7]) n (%, [95% CI]) and the “ORR (CRc plus PR)” value [1, 12] was 2 (100 [15.8, 100]) n (%, [95% CI]). For the same compound, the PR [1, 12] was 0 n (%, [95% CI]), the “Median duration of CRc” value ([1]; FLT3 mutation-positive patients, 95% CI: 30.0, 116.0) was 63.0 days and the “Median duration of remission” value ([1]; FLT3 mutation-positive patients, 95% CI: 30.0, not evaluable) was 89.5 days. The “CR with incomplete platelet recovery” value [1, 13] was 20%, the “partial remission (PR)” value [1, 13] was 20% and the “CR with incomplete hematologic recovery” value ([1]; patients with mutated FLT3 (n = 5), 2 patients) was 40%. The CR [1, 14] was 9.1%, the PR [1, 14] was 9.1% and the “CR with incomplete platelet recovery” value ([1]; patients with wild-type FLT3 (n = 11), 2 patients) was 18.2%. The CRc ([1]; patients without FLT3 mutations (n = 11), 95% CI: 6.0, 61.0) was 27.3%, the ORR ([1]; patients without FLT3 mutations (n = 11), 95% CI: 10.9, 69.2) was 36.4% and the “Median duration of CRc” value ([1]; patients without FLT3 mutations, 95% CI: 28.0, 111.0) was 69.5 days. For the same compound, the “Median duration of remission” value ([1]; patients without FLT3 mutations, 95% CI: 28.0, 127.0) was 111.0 days, the “accumulation relative to baseline” value ([2]; after multiple dose administration) was ~8 fold and the half-life ([2]; human, plasma, oral) was 84 to 126 h. For the same compound, the Tmax ([2]; human, plasma, oral, Median tmax, after administration of single or multiple doses) was 3 to 7 h, the “achievement of steady-state gilteritinib plasma concentrations (mean trough concentrations)” value ([2]; once-daily dosing, Day 1 Cycle 1 through Day 1 Cycle 2) was “by Day 15 Cycle 1” and the exposure versus dose ([2]; single-dose and multiple-dose) was “increased in a dose‐proportional manner”. For the same compound, the “mean percentage of unchanged excreted gilteritinib (urine)” value (Urine pharmacokinetics; after a single dose (data not shown)) was ≤ 3.6%, the “mean percentage of unchanged excreted gilteritinib (urine)” value (Urine pharmacokinetics; after multiple doses) was ≤ 13.1% and the “possible treatment-related prolongation of the QTcF interval” value ([3]; 1 patient, 40 mg/d dose cohort) was 4.2%. For the same compound, the “prolonged QT interval identified as an AE” value ([3]; 2 patients (20 mg/d and 40 mg/d)) was 8.3%, the “patients with maximum QTcF change of >30 ms” value ([3]; 5 of 22 evaluable patients) was 22.7% and the “patients with prolonged QT interval of >450 ms (QTcF)” value ([3]; 9 of 24 patients) was 37.5%. The “maximum postbaseline QTcF change from baseline” value [3, 15] was 65 ms, the “mean maximum postbaseline QTcF” value [3, 15] was 486 ms and the “inhibition of AXL” value (AXL) was “robust inhibitor”. For the same compound, the “inhibition of anaplastic lymphoma kinase” value [4] was “robust inhibitor”, the “inhibition of leukocyte receptor tyrosine kinase” value [5] was “robust inhibitor” and the “inhibition of FLT3 receptors expressing FLT3-ITD” value [6] was “strongly inhibited”. For the same compound, the “inhibition of FLT3 receptors expressing F691 gatekeeper mutations” value [7] was “weak inhibitor” and the “inhibitory effect on c-Kit” value (c-Kit) was “minimal inhibitory effect”.
